Data published in ChEMBL document CHEMBL1122670, “Synthesis of previously inaccessible quinazolines and 1,4-benzodiazepines as potential anticonvulsants” (J Med Chem, 1984).
“And” between values parts separate entries of the source, which are not always exact repeats. Equal entries are not always repeated. The source made the active and inactive calls.

Experiments:
Mus musculus [1] = species: Mus musculus; test: Compound was determined in rotarod test and expressed as TD50; I = Inactive.; type: ADME, organism-based; conditions: in vivo
In short: (§1)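 ADD Program screen in mice. Doses of 30, 100, 300 and 600 mg/kg were given, four animals per dose, with tests at 30 min and at 4 h. sc Met endpoint: no threshold seizure (single clonic spasm of 5 s) after an sc convulsant dose 99 of pentylenetetrazol. Rotorod assessed acute neurotoxicity. ED50/TD50 were estimated graphically; Litchfield-Wilcoxon 95% confidence limits were added for selected cases.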

Mus musculus [2] = test: Evaluated for seizure threshold test at a dose 25 mg/kg &MMT is the maximal metrazole threshold to tonic flexion; I = Inactive.; type: functional, organism-based; design: dose 25 mg/kg
In short: (§2)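 0.5% pentylenetetrazol (with 0.9% NaCl and 0.001% heparin) was infused into a lateral tail vein at 6.31 μL/s. Time to 3 s of persistent clonus (MST) or hindlimb tonic flexion (MMT) was converted to mg/kg infused. Tested at 0.5 h (some at 4 h or 1 h). Results are % change from controls, by Student's t test.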

Mus musculus [3] = test: Effective dose (ED50) was determined in sc Met (pentylenetetrazole) seizure threshold test; I = Inactive.; type: functional, organism-based; in short: as §1
Mus musculus [4] = test: Evaluated for seizure threshold test at a dose 25 mg/kg &MST is the metrazole seizure threshold to persistent clonus; I = Inactive.; type: functional, organism-based; design: dose 25 mg/kg; in short: as §2
Mus musculus [5] = test: Evaluated for seizure threshold test at a dose 600 mg/kg &MMT is the maximal metrazole threshold to tonic flexion.; type: functional; in short: as §2
[6] = Compound was determined in rotarod test and expressed as TD50; type: ADME, organism-based; conditions: mouse, in vivo
In short: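 ADD Program screen in mice. Doses of 30, 100, 300 and 600 mg/kg were given, four animals per dose, with tests at 30 min and at 4 h. sc Met endpoint: no threshold seizure (single clonic spasm of 5 s) after an sc convulsant dose 99 of pentylenetetrazol. Rotorod assessed acute neurotoxicity.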

Mus musculus [7] = test: Evaluated for seizure threshold test at a dose 600 mg/kg &MST is the metrazole seizure threshold to persistent clonus; type: functional
In short: (§3)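 At 0.5 h (some at 1 or 4 h), 0.5% pentylenetetrazol in 0.9% NaCl with 0.001% heparin was infused into the tail vein at 6.31 μL/s. Time to 3 s persistent clonus (MST) or tonic flexion (MMT) was converted to mg/kg, reported as % change vs controls, Student's t test.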

Mus musculus [8] = test: Effective dose (ED50) was determined in sc Met (pentylenetetrazole) seizure threshold test; type: functional; in short: as §1
Mus musculus [9] = test: Evaluated for seizure threshold test at a dose 300 mg/kg & MST is the metrazole seizure threshold to persistent clonus; type: functional; in short: as §3
Mus musculus [10] = test: Evaluated for seizure threshold test at a dose 100 mg/kg & MMT is the maximal metrazole threshold to tonic flexion; I - Inactive.; type: functional, organism-based; design: dose 100 mg/kg; in short: as §2
Mus musculus [11] = test: Evaluated for seizure threshold test at a dose 300 mg/kg & MMT is the maximal metrazole threshold to tonic flexion; I - Inactive.; type: functional; in short: as §2
Mus musculus [12] = test: Evaluated for seizure threshold test at a dose 100 mg/kg & MST is the metrazole seizure threshold to persistent clonus; type: functional; in short: as §3
[13] = molecular target: GABA-A receptor; anion channel; test: Binding affinity for umolar GABA-A central benzodiazepine receptor; type: protein-complex assay, Mus musculus
Mus musculus [14] = test: Evaluated for seizure threshold test at a dose 300 mg/kg &MST is the metrazole seizure threshold to persistent clonus; type: functional; in short: as §3
Mus musculus [15] = test: Effective dose (ED50) was determined in sc Met (pentylenetetrazole) seizure threshold test; I = Inactive at all doses including 600 mg/kg; type: functional, organism-based; design: dose 600 mg/kg; in short: as §1
[16] = test system: GABA-A receptor; anion channel; test: Inhibition of binding to GABA-A central benzodiazepine receptor (Inactive); type: protein-complex assay, Mus musculus
Mus musculus [17] = test: Evaluated for seizure threshold test at a dose 300 mg/kg &MMT is the maximal metrazole threshold to tonic flexion; I = Inactive; type: functional, organism-based; design: dose 300 mg/kg; in short: as §3
Mus musculus [18] = test: Evaluated for seizure threshold test at a dose 39 mg/kg & MMT is the maximal metrazole threshold to tonic flexion.; type: functional; in short: as §3
Mus musculus [19] = test: In vivo inhibition of Benzodiazepine (BDZ) binding in mice; type: functional, organism-based
Mus musculus [20] = test: Evaluated for seizure threshold test at a dose 49 mg/kg & MST is the metrazole seizure threshold to persistent clonus; type: functional; in short: as §3
Mus musculus [21] = test: Evaluated for seizure threshold test at a dose 100 mg/kg & MMT is the maximal metrazole threshold to tonic flexion.; type: functional; in short: as §3
Mus musculus [22] = test: Evaluated for seizure threshold test at a dose 300 mg/kg &MMT is the maximal metrazole threshold to tonic flexion.; type: functional; in short: as §2
Mus musculus [23] = test: Evaluated for seizure threshold test at a dose 100 mg/kg & MMT is the maximal metrazole threshold to tonic flexion; I - inactive; type: functional, organism-based; design: dose 100 mg/kg; in short: as §2
Mus musculus [24] = test: Evaluated for seizure threshold test at a dose 30 mg/kg & MMT is the maximal metrazole threshold to tonic flexion; I = Inactive.; type: functional, organism-based; design: dose 30 mg/kg; in short: as §2
Mus musculus [25] = test: Evaluated for seizure threshold test at a dose 30 mg/kg & MST is the metrazole seizure threshold to persistent clonus; type: functional; in short: as §3
[26] = Compound was evaluated for median lethal dose; type: ADME, organism-based; conditions: mouse, in vivo
Mus musculus [27] = test: Evaluated for seizure threshold test at a dose 1.0 mg/kg &MST is the metrazole seizure threshold to persistent clonus; type: functional; in short: as §3
Mus musculus [28] = test: Evaluated for seizure threshold test at a dose 0.2 mg/kg &MST is the metrazole seizure threshold to persistent clonus; type: functional; in short: as §3
Mus musculus [29] = test: Evaluated for seizure threshold test at a dose 1.0 mg/kg &MMT is the maximal metrazole threshold to tonic flexion.; type: functional; in short: as §3
Mus musculus [30] = test: Evaluated for seizure threshold test at a dose 0.2 mg/kg &MMT is the maximal metrazole threshold to tonic flexion.; type: functional; in short: as §3
Mus musculus [31] = test: Evaluated for seizure threshold test at a dose 300 mg/kg &MST is the metrazole seizure threshold to persistent clonus; NA - Inactive.; type: functional, organism-based; design: dose 300 mg/kg; in short: as §2

| SMILES | TD50 (Mus musculus [1]) | Change (Mus musculus [2]) | ED50 (Mus musculus [3]) | Change (Mus musculus [4]) | TD50 [6] [mg/kg] | ED50 (Mus musculus [8]) [mg/kg] | other results |
| --- | --- | --- | --- | --- | --- | --- | --- |
| Cc1cc2c(C)nc(O)nc2c(C#N)c1C | Not Active | Not significant | inactive | Not significant | – | – | – |
| Cc1cc(C(=O)C2CC2)c(N)c(C#N)c1C | – | – | – | – | > 600 | 600 | Change (Mus musculus [5]): 37%; Change (Mus musculus [7]): 23% |
| CC(=O)c1cc(C)c(C)c(C#N)c1NC(=O)CBr | – | – | – | – | 600 | 500 | Change (Mus musculus [9]): -22%; Change (Mus musculus [10]): Not significant; Change (Mus musculus [11]): -17%; Change (Mus musculus [12]): -14% |
| O=C1NC(=O)C(c2ccccc2)(c2ccccc2)N1 [PHENYTOIN] | – | – | – | – | – | – | Ki [13]: 155 µM |
| Cc1cc2c(c(C#N)c1C)NC(=O)CN=C2C1CC1 | – | – | – | – | 600 | – | Change (Mus musculus [14]): 300%; ED50 (Mus musculus [15]): inactive; IC50 [16]: Not Active; Change (Mus musculus [17]): inactive |
| Cc1cc2c(c(C#N)c1C)NC(=O)CN=C2c1ccccc1F | – | – | – | – | 710 | 48.9 | Change (Mus musculus [18]): 30%; IC50 (Mus musculus [19]): 0.01 nM; Change (Mus musculus [20]): 23%; Change (Mus musculus [12]): 65%; Change (Mus musculus [21]): 50% |
| CC(=O)c1cc(C)c(C)c(C#N)c1N | – | – | – | – | > 600 | 300 | Change (Mus musculus [22]): 13%; Change (Mus musculus [14]): 15% |
| Cc1cc2c(-c3ccccc3F)nc(O)nc2c(C#N)c1C | Not Active | Not significant | inactive | Not significant | – | – | – |
| Cc1cc2c(-c3ccccc3F)ncnc2c(C#N)c1C | Not Active | Not significant | inactive | Not significant | – | – | – |
| Cc1cc(C(=O)c2ccccc2)c(NC(=O)CBr)c(C#N)c1C | – | – | – | – | 600 | 480 | Change (Mus musculus [23]): inactive; Change (Mus musculus [12]; 100 mg/kg): 70% and 37%; Change (Mus musculus [21]): 49% |
| CC1=NCC(=O)Nc2c1cc(C)c(C)c2C#N | – | – | – | – | 70 | – | ED50 (Mus musculus [15]): inactive; Change (Mus musculus [24]): Not significant; Change (Mus musculus [25]): 30%; LD50 [26]: 150 mg/kg |
| CN1C(=O)CN=C(c2ccccc2)c2cc(Cl)ccc21 [DIAZEPAM] | – | – | – | – | 7.3 | 0.17 | Change (Mus musculus [27]): 60%; Change (Mus musculus [28]): 50%; Change (Mus musculus [29]): 40%; Change (Mus musculus [30]): 15% |
| CC1N=CNc2c1cc(-c1ccccc1)c(-c1ccccc1)c2C#N (configuration not stated) | Not Active | Not significant | inactive | Not significant | – | – | – |
| Cc1cc2c(-c3ccccc3)nc(O)nc2c(C#N)c1C | Not Active | Not significant | inactive | Not significant | – | – | – |
| CC(=O)c1cc(-c2ccccc2)c(-c2ccccc2)c(C#N)c1N | – | – | – | – | > 600 | 260 | Change (Mus musculus [22]): 20%; Change (Mus musculus [31]): inactive |
